Measurements as given in ChEMBL document CHEMBL1141199, “N-benzylisatin sulfonamide analogues as potent caspase-3 inhibitors: synthesis, in vitro activity, and molecular modeling studies” (J Med Chem, 2005).

Legend:
Caspase-6 = target: T1, Caspase-6 (Homo sapiens, UniProt P55212); assay: Inhibitory activity against caspase 6 using Ac-VEID-AMC substrate
T1 sequence (P55212 whole entry): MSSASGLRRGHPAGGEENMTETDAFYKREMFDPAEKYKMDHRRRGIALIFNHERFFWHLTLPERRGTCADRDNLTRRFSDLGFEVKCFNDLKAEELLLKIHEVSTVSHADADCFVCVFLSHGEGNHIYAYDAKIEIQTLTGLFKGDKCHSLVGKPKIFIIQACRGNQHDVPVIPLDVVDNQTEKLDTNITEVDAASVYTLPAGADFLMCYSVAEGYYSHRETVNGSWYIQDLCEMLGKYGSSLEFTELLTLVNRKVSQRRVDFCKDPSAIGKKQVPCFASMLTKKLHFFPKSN
Method in brief: (§1)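 Substrates at 10 µM: Ac-DEVD-AMC (caspase-3), Ac-VEID-AMC (caspase-6), Ac-IETD-AMC (caspase-8). Serially diluted inhibitors were preincubated 30 min on ice, then run 1–2 h at 37 °C in 5% final DMSO. AMC fluorescence ex 355/em 460 nm. Duplicates; IC50 averaged over three experiments.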

Caspase-8 = Caspase-8 (Homo sapiens, UniProt Q14790); assay: Inhibitory activity against caspase 8 using Ac-IETD-AMC substrate; method in brief: as §1
Caspase-1 = target: T2, Caspase-1 (Homo sapiens, UniProt P29466); assay: Inhibitory activity against caspase 1 using Ac-YVAD-AMC substrate
T2 sequence (P29466 whole entry): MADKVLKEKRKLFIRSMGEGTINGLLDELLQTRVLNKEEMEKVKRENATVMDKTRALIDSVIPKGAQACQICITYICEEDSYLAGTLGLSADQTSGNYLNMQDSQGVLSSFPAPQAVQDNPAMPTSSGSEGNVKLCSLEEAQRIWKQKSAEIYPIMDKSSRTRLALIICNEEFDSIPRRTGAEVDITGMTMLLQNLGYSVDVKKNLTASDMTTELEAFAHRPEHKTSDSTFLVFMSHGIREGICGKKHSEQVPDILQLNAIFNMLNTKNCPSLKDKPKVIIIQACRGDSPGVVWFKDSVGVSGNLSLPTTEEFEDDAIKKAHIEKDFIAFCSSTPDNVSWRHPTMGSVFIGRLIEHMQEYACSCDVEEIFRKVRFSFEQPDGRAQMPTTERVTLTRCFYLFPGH
Method in brief: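 Substrate solution carried an extra 10 mM 2-mercaptoethanol. Inhibitors in DMSO were preincubated 30 min on ice, then run 1–2 h at 37 °C. AMC was read at ex 355/em 460 nm. Duplicates; IC50 is the mean of three experiments.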

Caspase-3 = target: T3, Caspase-3 (Homo sapiens, UniProt P42574); assay: Inhibitory activity against caspase 3 using Ac-DEVD-AMC substrate; method in brief: as §1
T3 sequence (P42574 whole entry): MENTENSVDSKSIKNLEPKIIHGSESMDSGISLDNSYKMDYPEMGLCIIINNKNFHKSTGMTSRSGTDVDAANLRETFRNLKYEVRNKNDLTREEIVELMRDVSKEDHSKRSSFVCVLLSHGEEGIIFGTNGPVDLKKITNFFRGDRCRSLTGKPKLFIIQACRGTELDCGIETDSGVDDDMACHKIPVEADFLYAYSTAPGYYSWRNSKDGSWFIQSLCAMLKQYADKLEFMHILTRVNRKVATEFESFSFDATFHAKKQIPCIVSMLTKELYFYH

Caspase-7 = target: T4, Caspase-7 (Homo sapiens, UniProt P55210); assay: Inhibitory activity against caspase 7 using Ac-DEVD-AMC substrate
T4 sequence (P55210 whole entry): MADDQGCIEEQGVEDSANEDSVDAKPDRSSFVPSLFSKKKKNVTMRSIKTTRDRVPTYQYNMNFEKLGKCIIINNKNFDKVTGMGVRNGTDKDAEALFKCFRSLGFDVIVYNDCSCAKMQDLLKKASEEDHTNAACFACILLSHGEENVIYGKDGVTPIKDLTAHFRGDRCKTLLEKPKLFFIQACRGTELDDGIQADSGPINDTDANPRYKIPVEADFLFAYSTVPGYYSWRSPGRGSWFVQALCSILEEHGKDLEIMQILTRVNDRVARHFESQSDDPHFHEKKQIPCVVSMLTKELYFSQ
Method in brief: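 Substrate solution held a further 10 mM 2-mercaptoethanol for full activation. Enzyme was used at a linear-range level. DMSO inhibitor dilutions (5% final) were preincubated 30 min on ice, then run 1–2 h at 37 °C. AMC read at 355/460 nm. Duplicates; IC50 is the mean of three runs.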

Chain of Caspase-8 (Q14790 217-374 limits assumed): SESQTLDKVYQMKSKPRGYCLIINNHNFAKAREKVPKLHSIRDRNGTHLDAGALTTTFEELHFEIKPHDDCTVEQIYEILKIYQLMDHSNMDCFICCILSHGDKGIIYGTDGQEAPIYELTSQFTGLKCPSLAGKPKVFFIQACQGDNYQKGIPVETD
Chain of Caspase-8 (Q14790 385-479 limits assumed): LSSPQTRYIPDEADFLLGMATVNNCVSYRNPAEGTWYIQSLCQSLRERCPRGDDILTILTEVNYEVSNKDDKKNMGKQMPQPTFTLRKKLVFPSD

Row | SMILES | IC50 (Caspase-6) [µM] | IC50 (Caspase-8) [µM] | IC50 (Caspase-1) [µM] | IC50 (Caspase-3) [µM] | IC50 (Caspase-7) [µM]
1 | O=C1C(=O)N(Cc2ccccc2)c2ccc(S(=O)(=O)N3CCC[C@H]3COc3ccccc3)cc21 | > 5 | > 50 | > 10 |  | 
2 | O=C1Nc2ccc(S(=O)(=O)N3CC[C@H]3COc3ccccc3)cc2C1=O | > 5 | > 50 | > 10 |  | 
3 | COc1ccc(CN2C(=O)C(=O)c3cc(S(=O)(=O)N4CC[C@H]4COc4ccccc4)ccc32)cc1 | > 5 | > 50 | > 50 |  | 
4 | CC(=O)Oc1ccc(CN2C(=O)C(=O)c3cc(S(=O)(=O)N4CCC[C@H]4COc4ccccc4)ccc32)cc1 | > 5 | > 50 | > 50 | 0.012 | 0.0348
5 | O=C1Nc2ccc(S(=O)(=O)N3CCC[C@H]3COc3ccncc3)cc2C1=O | > 5 | > 50 | > 5 | 0.0204 | 0.142
6 | CN1C(=O)C(=O)c2cc(S(=O)(=O)N3CC[C@H]3COc3ccccc3)ccc21 | > 5 | > 50 | > 10 |  | 
7 | CN1C(=O)C(=O)c2cc(S(=O)(=O)N3CCC[C@H]3COc3ccccc3)ccc21 | > 5 | > 50 | > 20 | 0.119 | 0.31
8 | COc1ccc(CN2C(=O)C(=O)c3cc(S(=O)(=O)N4CCC[C@H]4COc4ccccc4)ccc32)cc1 | > 5 | > 50 | > 10 | 0.0145 | 0.0218
9 | CSc1ccc(CN2C(=O)C(=O)c3cc(S(=O)(=O)N4CCC[C@H]4COc4cccnc4)ccc32)cc1 | > 5 | > 50 | > 50 | 0.0044 | 0.0233
10 | O=C1C(=O)N(Cc2ccccc2)c2ccc(S(=O)(=O)N3CC[C@H]3COc3ccccc3)cc21 | > 5 | > 50 | > 10 |  | 
11 | O=C1C(=O)N(Cc2ccc(O)cc2)c2ccc(S(=O)(=O)N3CCC[C@H]3COc3ccccc3)cc21 | > 5 | > 50 | > 5 |  | 
12 | O=C1Nc2ccc(S(=O)(=O)N3CCC[C@H]3COc3cccnc3)cc2C1=O | > 5 | > 50 | > 5 | 0.0583 | 0.215
13 | CSc1ccc(CN2C(=O)C(=O)c3cc(S(=O)(=O)N4CCC[C@H]4COc4ccccc4)ccc32)cc1 | > 5 | > 50 | > 50 | 0.0124 | 0.041
14 | O=C1C(=O)N(Cc2ccc(F)nc2)c2ccc(S(=O)(=O)N3CCC[C@H]3COc3ccccc3)cc21 | > 5 | > 50 | > 50 |  | 

Continued, values first:

Row | IC50 (Caspase-6) [µM] | IC50 (Caspase-8) [µM] | IC50 (Caspase-1) [µM] | IC50 (Caspase-3) [µM] | IC50 (Caspase-7) [µM] | SMILES
15 | > 5 | > 50 | > 50 |  |  | CSc1ccc(CN2C(=O)C(=O)c3cc(S(=O)(=O)N4CC[C@H]4COc4ccccc4)ccc32)cc1
16 | > 5 | > 50 | > 50 |  |  | O=C1C(=O)N(Cc2ccnc(F)c2)c2ccc(S(=O)(=O)N3CCC[C@H]3COc3ccccc3)cc21
17 | > 5 | > 50 | > 50 |  |  | O=C1C(=O)N(Cc2ccc(F)nc2)c2ccc(S(=O)(=O)N3CC[C@H]3COc3ccccc3)cc21
18 | > 5 | > 50 | > 10 |  |  | O=C1C(=O)N(Cc2cccc(F)n2)c2ccc(S(=O)(=O)N3CC[C@H]3COc3ccccc3)cc21
19 | > 5 | > 50 | > 10 | 0.0052 | 0.0141 | O=C1C(=O)N(Cc2ccccc2)c2ccc(S(=O)(=O)N3CCC[C@H]3COc3cccnc3)cc21
20 | > 5 | > 50 | > 10 | 0.0084 | 0.0151 | O=C1C(=O)N(Cc2ccc(F)cc2)c2ccc(S(=O)(=O)N3CCC[C@H]3COc3cccnc3)cc21
21 | > 5 | > 50 | > 10 |  |  | O=C1Nc2ccc(S(=O)(=O)N3CCC[C@H]3COc3ccccc3)cc2C1=O
22 | > 5 | > 50 | > 10 |  |  | O=C1C(=O)N(Cc2ccc(F)cc2)c2ccc(S(=O)(=O)N3CC[C@H]3COc3ccccc3)cc21
23 | > 5 | > 50 | > 10 |  |  | O=C1C(=O)N(Cc2ccccc2F)c2ccc(S(=O)(=O)N3CC[C@H]3COc3ccccc3)cc21
24 | > 5 | > 50 | > 50 |  |  | O=C1C(=O)N(Cc2cccc(F)n2)c2ccc(S(=O)(=O)N3CCC[C@H]3COc3ccccc3)cc21
25 | > 5 | > 50 | > 50 |  |  | O=C1C(=O)N(Cc2ccnc(F)c2)c2ccc(S(=O)(=O)N3CC[C@H]3COc3ccccc3)cc21
26 | > 5 | > 50 | > 50 | 0.0121 | 0.023 | O=C1C(=O)N(Cc2ccc(F)cc2)c2ccc(S(=O)(=O)N3CCC[C@H]3COc3ccccc3)cc21
27 | > 5 | > 50 | > 10 | 0.0233 | 0.0949 | CN1C(=O)C(=O)c2cc(S(=O)(=O)N3CCC[C@H]3COc3cccnc3)ccc21
28 | > 5 | > 50 | > 10 | 0.0039 | 0.0151 | COc1ccc(CN2C(=O)C(=O)c3cc(S(=O)(=O)N4CCC[C@H]4COc4cccnc4)ccc32)cc1
